In ChEMBL document CHEMBL1141192 (J Med Chem, 2005):
Converted amounts (≈) assume the structure as drawn.

Key:
[1] = Solubility in water at pH 7.4
Adenosine kinase = Adenosine kinase (Homo sapiens, UniProt P55263); assay: Inhibitory activity against recombinant human adenosine kinase
Rattus norvegicus = assay: Inhibition of the licking and biting response at 20 mg/kg, po in rat by formalin paw antinociceptive assay; type: functional; conditions: Sprague-Dawley
Summary of the method: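 Screening: fasted male SD rats (105–115 g), three per compound, 20 mg/kg po in 0.1% MC 15 min before 2% formalin (50 μL s.c., right hindpaw). Licking/biting scored 5 s per 30 s; percent inhibition reported for 2nd phase (15–30 min); positive control 5 mg/kg po each run.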

Sequence of Adenosine kinase (P55263 whole entry): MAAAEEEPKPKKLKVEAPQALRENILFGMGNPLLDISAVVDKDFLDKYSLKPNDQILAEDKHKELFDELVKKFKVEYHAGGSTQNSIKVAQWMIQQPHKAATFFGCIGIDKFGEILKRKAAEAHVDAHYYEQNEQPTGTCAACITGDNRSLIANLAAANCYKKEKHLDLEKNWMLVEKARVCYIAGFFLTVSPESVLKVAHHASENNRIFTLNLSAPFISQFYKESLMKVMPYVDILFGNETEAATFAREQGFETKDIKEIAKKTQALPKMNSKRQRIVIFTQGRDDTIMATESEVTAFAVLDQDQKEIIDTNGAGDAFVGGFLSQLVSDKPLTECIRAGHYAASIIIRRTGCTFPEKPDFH

SMILES | solubility [1] | IC50 (Adenosine kinase) | inhibition in vivo at 20 mg/kg (Rattus norvegicus)
C[C@H]1O[C@@H](n2cc(-c3ccccc3)c3c(Nc4ccccc4)ncnc32)[C@H](O)[C@@H]1O | < 0.05 µg/mL |  | 
CC(C)CNc1ncnc2c1c(-c1ccccc1)cn2[C@@H]1O[C@H](C)[C@@H](O)[C@H]1O | 3 µg/mL (≈ 7.84 µM) | 140 nM | 
C[C@H]1O[C@@H](n2cc(-c3ccccc3)c3c(NCC(=O)NCCCO)ncnc32)[C@H](O)[C@@H]1O | 650 µg/mL (≈ 1470 µM) | 16 nM | 4%
C[C@H]1O[C@@H](n2cc(-c3ccccc3)c3c(NCC(N)=O)ncnc32)[C@H](O)[C@@H]1O | 750 µg/mL (≈ 1960 µM) | 2 nM | 
O=C(CNc1ncnc2c1c(-c1ccccc1)nn2[C@@H]1O[C@H](CO)[C@@H](O)[C@H]1O)Nc1ccccc1 | 7 µg/mL (≈ 14.7 µM) | 0.9 nM | -10%
O=C(CNc1ncnc2c1c(-c1ccccc1)cn2[C@@H]1O[C@H](CO)[C@@H](O)[C@H]1O)NC1CC1 | 76 µg/mL (≈ 173 µM) | 3 nM | 21%
CCN(CC)CCNC(=O)CNc1ncnc2c1c(-c1ccccc1)cn2[C@@H]1O[C@H](C)[C@@H](O)[C@H]1O | > 1000 µg/mL | 210 nM | 11%
CCCNc1ncnc2c1c(-c1ccccc1)cn2[C@@H]1O[C@H](C)[C@@H](O)[C@H]1O | 16 µg/mL (≈ 43.4 µM) | 100 nM | 
CNC(=O)Nc1ncnc2c1c(-c1ccccc1)cn2[C@@H]1O[C@H](C)[C@@H](O)[C@H]1O | 32 µg/mL (≈ 83.5 µM) | 27 nM | 
O=C(CNc1ncnc2c1c(-c1ccccc1)cn2COCCO)Nc1ccc(Cl)cc1 | < 0.05 µg/mL | 60 nM | 31%
O=C(CNc1ncnc2c1c(-c1ccccc1)cn2[C@@H]1OC[C@@H](O)[C@H]1O)Nc1ccccc1 |  | 0.6 nM | 37%
O=C(CNc1ncnc2c1c(-c1ccccc1)cn2[C@@H]1OC[C@@H](O)[C@H]1O)NC1CC1 | 280 µg/mL (≈ 684 µM) | 20 nM | 17%
CCCNC(=O)CNc1ncnc2c1c(-c1ccccc1)cn2[C@@H]1O[C@H](C)[C@@H](O)[C@H]1O | 38 µg/mL (≈ 89.3 µM) | 7 nM | 41%
C[C@H]1O[C@@H](n2cc(I)c3c(NCC(=O)NC4CC4)ncnc32)[C@H](O)[C@@H]1O | 5 µg/mL (≈ 10.6 µM) | 880 nM | 
C[C@H](Nc1ncnc2c1c(-c1ccccc1)cn2[C@@H]1O[C@H](C)[C@@H](O)[C@H]1O)C(=O)NC1CC1 | 480 µg/mL (≈ 1100 µM) | 530 nM | 
O=C(CNc1ncnc2c1c(-c1ccccc1)nn2[C@@H]1O[C@H](CO)[C@@H](O)[C@H]1O)NC1CC1 | 370 µg/mL (≈ 840 µM) | 10 nM | 6%
COCCCNC(=O)CNc1ncnc2c1c(-c1ccccc1)cn2[C@@H]1O[C@H](C)[C@@H](O)[C@H]1O |  | 2 nM | 24%
C[C@H]1O[C@@H](n2cc(-c3ccccc3)c3c(NCC4CC4)ncnc32)[C@H](O)[C@@H]1O | 0.1 µg/mL (≈ 0.263 µM) | 45 nM | 
CNC(=O)CNc1ncnc2c1c(-c1ccccc1)cn2[C@@H]1O[C@H](C)[C@@H](O)[C@H]1O | 240 µg/mL (≈ 604 µM) | 0.8 nM | 35%
C[C@H]1O[C@@H](n2cc(-c3ccccc3)c3c(NC/C(S)=N\C4CC4)ncnc32)[C@H](O)[C@@H]1O | 8 µg/mL (≈ 18.2 µM) | 0.5 nM | 22%
C[C@H]1O[C@@H](n2cc(-c3ccccc3)c3c(NCC(=O)Nc4ccc(Cl)cc4)ncnc32)[C@H](O)[C@@H]1O | < 0.05 µg/mL | 0.2 nM | 62%

SMILES | solubility [1] | IC50 (Adenosine kinase) | inhibition in vivo at 20 mg/kg (Rattus norvegicus)
C[C@H]1O[C@@H](n2cc(-c3ccccc3)c3c(NCC(=O)NC4CCC4)ncnc32)[C@H](O)[C@@H]1O | 44 µg/mL (≈ 101 µM) | 1.3 nM | 60%
CC(C)CNC(=O)CNc1ncnc2c1c(-c1ccccc1)cn2[C@@H]1O[C@H](C)[C@@H](O)[C@H]1O | 7 µg/mL (≈ 15.9 µM) | 4 nM | 16%
O=C(CNc1[nH]cnc2ncc(-c3ccccc3)c1-2)NC1CC1 |  | > 10000 nM | 
C[C@H]1O[C@@H](n2cc(-c3ccccc3)c3c(NCCC(N)=O)ncnc32)[C@H](O)[C@@H]1O |  | 2500 nM | 
COCCNC(=O)CNc1ncnc2c1c(-c1ccccc1)cn2[C@@H]1O[C@H](C)[C@@H](O)[C@H]1O | 230 µg/mL (≈ 521 µM) | 38 nM | 44%
C[C@H]1O[C@@H](n2cc(-c3ccccc3)c3c(NCC(=O)N(C)C4CC4)ncnc32)[C@H](O)[C@@H]1O | 105 µg/mL (≈ 240 µM) | 460 nM | 
C[C@H]1O[C@@H](n2cc(-c3ccccc3)c3c(NC(=O)C(=O)NC4CC4)ncnc32)[C@H](O)[C@@H]1O | 17 µg/mL (≈ 38.9 µM) | 1.3 nM | 17%
C[C@H]1O[C@@H](n2cc(-c3ccccc3)c3c(NC4CC4)ncnc32)[C@H](O)[C@@H]1O | 36 µg/mL (≈ 98.2 µM) | 380 nM | 
C[C@H]1O[C@@H](n2cc(-c3ccccc3)c3c(NCC(=O)NCC4CC4)ncnc32)[C@H](O)[C@@H]1O | 12 µg/mL (≈ 27.4 µM) | 6 nM | 42%
CCNC(=O)CNc1ncnc2c1c(-c1ccccc1)cn2[C@@H]1O[C@H](C)[C@@H](O)[C@H]1O | 140 µg/mL (≈ 340 µM) | 40 nM | 52%
C[C@H]1O[C@@H](n2cc(-c3ccccc3)c3c(NCC(=O)NCCN(C)C)ncnc32)[C@H](O)[C@@H]1O | > 1000 µg/mL | 300 nM | 
C[C@@H](Nc1ncnc2c1c(-c1ccccc1)cn2[C@@H]1O[C@H](C)[C@@H](O)[C@H]1O)C(=O)NC1CC1 |  | 2500 nM | 
C[C@H]1O[C@@H](n2cc(-c3ccccc3)c3c(NCC(=O)NCCCN(C)C)ncnc32)[C@H](O)[C@@H]1O | > 1000 µg/mL | 145 nM | 22%
O=C(CNc1ncnc2c1c(-c1ccccc1)cn2COCCO)NC1CC1 | 270 µg/mL (≈ 708 µM) | 1700 nM | 
CC(C)NC(=O)CNc1ncnc2c1c(-c1ccccc1)cn2[C@@H]1O[C@H](C)[C@@H](O)[C@H]1O | 26 µg/mL (≈ 61.1 µM) | 25 nM | 74%
C[C@H]1O[C@@H](n2cc(-c3ccccc3)c3c(NCC(=O)Nc4ccccc4)ncnc32)[C@H](O)[C@@H]1O | < 0.05 µg/mL | 0.5 nM | 62%
CCCOC(=O)Nc1ncnc2c1c(-c1ccccc1)cn2[C@@H]1O[C@H](C)[C@@H](O)[C@H]1O |  | 4 nM | 
C[C@H]1O[C@@H](n2nc(-c3ccccc3)c3c(NCC(=O)NC4CC4)ncnc32)[C@H](O)[C@@H]1O | 620 µg/mL (≈ 1460 µM) | 6 nM | 7%
C[C@H]1O[C@@H](n2cc(-c3ccccc3)c3c(NCC(=O)NC4CCCC4)ncnc32)[C@H](O)[C@@H]1O | 6 µg/mL (≈ 13.3 µM) | 1 nM | 16%
CCONC(=O)CNc1ncnc2c1c(-c1ccccc1)cn2[C@@H]1O[C@H](C)[C@@H](O)[C@H]1O | 535 µg/mL (≈ 1250 µM) | 5 nM | 0%
C[C@H]1O[C@@H](n2cc(-c3ccccc3)c3c(Nc4ccc(F)cc4)ncnc32)[C@H](O)[C@@H]1O | < 0.05 µg/mL |  | 
